The source of these data is ChEMBL document CHEMBL3244205, “beta-D-Arabinofuran[1',2':4,5]oxazolo-1,3,5-triazine-5-N-methyl-4,6-dione and analogues, unusually specific immunosuppressive agents” (J Med Chem, 1978).

Broadly, the inhibition is the percentage by which the read-out fell short of the control.

Series [1] is described as follows: Immunosuppressive activity in H-2d alloantigen-sensitized C57B1/6 (H-2b) mouse spleen effector T cells assessed as inhibition of effector T cell-induced DBA/2 (H-2d) mouse [51Cr]-labeled P815 cell lysis by measuring lysed cells at 100 ug/mL after 4 hrs by [51Cr] release assay relative to control. Format: functional. The essentials: (§1)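 C57B1/6 (H-2^b) mice sensitized ip with 30–50 × 10^6 P815 mastocytoma cells (DBA/2-passaged). Spleens pooled from 5–7 mice taken 10 days later. Effectors mixed 50:1 with 51Cr-labeled P815 targets in RPMI 1640/Hepes with 10% heat-inactivated calf serum plus compound. Incubated 4 h at 37 °C in 83% N2/10% CO2/7% O2. Supernatant 51Cr counted, run in quadruplicate. % specific lysis computed from spontaneous and water-lysis controls, then expressed as % of untreated control.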

The nature of series [2]: Immunosuppressive activity in C57B1/6 mouse spleen effector T cells assessed as effect on number of IgM-anti sheep erythrocyte antibody plaque forming cells per culture at 1 ug/culture after 5 days in presence of sheep erythrocytes (reference value: 6440 +/- 2255 PFC/culture). Format: functional.
Series [3] in a line: Immunosuppressive activity in H-2d alloantigen-sensitized C57B1/6 (H-2b) mouse spleen effector T cells assessed as inhibition of effector T cell-induced DBA/2 (H-2d) mouse [51Cr]-labeled P815 cell lysis by measuring lysed cells at 10 ug/mL after 4 hrs by [51Cr] release assay relative to control. Format: functional. The essentials:
as §1

The subject of series [4] is Human alphaherpesvirus 1. Briefly: Antiviral activity against Herpes simplex virus type 1 infected in rabbit kidney monolayer cells assessed as reduction in viral titer. The series is classed as functional, organism-based.
Series [5] can be described thus: Immunosuppressive activity in C57B1/6 mouse spleen effector T cells assessed as ratio of effector T cell to DBA/2 mouse [51Cr]-labeled P815 cell giving 50% specific lysis at 100 ug/mL after 5 days by [51Cr] release assay in presence of B6D2(F1) mouse spleen cells (reference value: 6 no unit). The series is classed as functional. The method, boiled down: (§2)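 Normal C57B1/6 spleen cells (10 × 10^6) cocultured 5 days at 37 °C (83% N2/10% CO2/7% O2) with 0.5 × 10^6 B6D2F1 spleen cells as antigen and compound at 100 μg/mL. Medium was RPMI 1640 with 20% fetal calf serum and gentamycin, using at least 12 cultures per concentration. Pooled cells were then mixed with 51Cr-P815 targets at various ratios (≥3 replicates/ratio) for 3 h at 37 °C. Lysis was plotted against ratio; lytic unit = cells giving 50% lysis of 25 × 10^3 targets.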

A short description of series [6]: Immunosuppressive activity in C57B1/6 mouse spleen effector T cells assessed as effect on number of IgM-anti sheep erythrocyte antibody plaque forming cells per culture at 10 ug/culture after 5 days in presence of sheep erythrocytes (reference value: 6440 +/- 2255 PFC/culture). Format: functional.
Series [7] is described as follows: Immunosuppressive activity in H-2d alloantigen-sensitized C57B1/6 (H-2b) mouse spleen effector T cells assessed as inhibition of effector T cell-induced DBA/2 (H-2d) mouse [51Cr]-labeled P815 cell lysis by measuring lysed cells at 1 ug/mL after 4 hrs by [51Cr] release assay relative to control. Format: functional. The essentials:
as §1

Series [8] in a line: Immunosuppressive activity in C57B1/6 mouse spleen effector T cells assessed as effect on number of IgM-anti sheep erythrocyte antibody plaque forming cells per culture at 100 ug/culture after 5 days in presence of sheep erythrocytes (reference value: 6440 +/- 2255 PFC/culture). The series is classed as functional.
Series [9] in a line: Immunosuppressive activity in C57B1/6 mouse spleen effector T cells assessed as recovery of number of T cell required to give 50% lysis of 25 X 10^3 DBA/2 mouse [51Cr]-labeled P815 cells treated on day 4 of 5 days culture system measured after day 5 by [51Cr] release assay in presence of B6D2(F1) mouse spleen cells relative to control. The series is classed as functional. The essentials: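 Alloantigen coculture was the same: C57B1/6 spleen cells plus B6D2F1 stimulator cells, 5 days at 37 °C. Here compound was added on day 4 rather than at culture start. On day 5, cells were pooled and assayed against 51Cr-P815 targets for 3 h. Lytic units (cells giving 50% lysis of 25 × 10^3 targets) recovered per culture were expressed as percent of control.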

Series [10] is described as follows: Cytotoxicity against C57B1/6 mouse spleen effector T cells assessed as decrease in cell number at 100 ug/mL after 5 days relative to control. Format: cell-based. Particulars: 120 h.
The nature of series [11]: Immunosuppressive activity in C57B1/6 mouse spleen effector T cells assessed as inhibition of effector T cell-induced DBA/2 mouse [51Cr]-labeled P815 cell lysis at 100 ug/mL after 5 days by [51Cr] release assay in presence of B6D2(F1) mouse spleen cells relative to control. The series is classed as functional. Particulars: C57B1/6, P815, Spleen, 120 h. The method, boiled down:
as §2

A short description of series [12]: Cytotoxicity against C57B1/6 (H-2b) mouse spleen effector T cells assessed as decrease in cell number at 1 to 100 ug/mL after 4 hrs relative to control. Format: cell-based.
Series [13] relates to Human alphaherpesvirus 1. Briefly: Antiviral activity against Herpes simplex virus type 1 infected in rabbit kidney monolayer cells assessed as reduction in viral titer at 25 ug/mL relative to control. Format: functional.
Series [14] relates to Human alphaherpesvirus 1. Briefly: Antiviral activity against Herpes simplex virus type 1 infected in mouse assessed as mean survival time at 200 mg/kg, sc tid administered for 4 days (reference value: 8.3 days). Format: functional. The conditions noted are these: route subcutaneous.
Series [15] relates to Human alphaherpesvirus 1. Briefly: Antiviral activity against Herpes simplex virus type 1 infected in mouse assessed as mean survival time at 150 mg/kg, sc tid administered for 4 days (reference value: 8.3 days). The series is classed as functional. The conditions noted are these: route subcutaneous. The essentials:
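HSV-1-infected mice dosed subcutaneously three times daily on days 0–4. Vehicle-dosed infected mice served as controls. Read-out was mean survival time in days.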

Active and inactive are the calls of the source. The rule behind the calls is not given here.

As to `CC(=O)OC[C@H]1O[C@@H](n2c(=O)[nH]c(=O)n(C)c2=O)[C@@H](OC(C)=O)[C@@H]1OC(C)=O`, the “Specific lysis, % of untreated control” value in series [1] worked out at 88%; in series [3] it was 96%. Moreover, the PFC in series [2] came out at 4907; in [6], 4307; in [8], 10040. In addition, the result in the series with Human alphaherpesvirus 1 [4] was inactive. Moreover, the Ratio in series [5] worked out at 10.5. Further, in series [7], the “Specific lysis as % of untreated control” value was determined as 96%. In addition, in series [9], the Activity is on record as 90%.
Take `CC(=O)OC[C@H]1O[C@@H]2[C@@H](Oc3nc(=O)n(C)c(=O)n32)[C@@H]1OC(C)=O`: the “Specific lysis, % of untreated control” value in series [1] stood at 93%; in series [3] it was 103%. Moreover, the figures for the PFC in series [2], in series [6] and in series [8] were 5240, 5933 and 8720, respectively. Besides, the outcome with Human alphaherpesvirus 1 [4] was Active. Moreover, the Ratio in series [5] came to 8.5. In addition, the “Specific lysis as % of untreated control” value in [7] is on record as 95%. For the same compound, the Activity in [9] is given as 90%.
As for `Cn1c(=O)[nH]c(=O)n([C@@H]2O[C@H](CO)[C@@H](O)[C@@H]2O)c1=O`, the “Specific lysis, % of untreated control” value in series [1] stood at 93%; in series [3] it was 98%. In addition, the PFC in series [2] is given as 6240; in [6] it was 5520; in series [8], 6293. Further, in the series on Human alphaherpesvirus 1 [4], the result was inactive. The results for the Activity entry in series [10], in series [12] and in series [9] were “Non-toxic”, “Non-toxic” and 90%, respectively. For the same compound, the inhibition at 100 µg/mL in series [11] stood at 84%. In addition, the “Specific lysis as % of untreated control” value in series [7] is 94%.
Take `CN1CN([C@H]2C[C@H](O)[C@@H](CO)O2)C(=O)NC1=O`: the results for the “Specific lysis, % of untreated control” value in series [1] and in [3] were 73% and 88%, respectively. Also, the Ratio in [5] is listed as 7.2. In addition, the “fold change (FC)” value with Human alphaherpesvirus 1 [13] came out at 10. The “Specific lysis as % of untreated control” value in series [7] is on record as 90%. In series [9], the Activity came to 90%. For the same compound, the MST with Human alphaherpesvirus 1 [14] was 18 days.
Turning to `Cn1c(=O)nc2n(c1=O)[C@@H]1O[C@H](CO)[C@@H](O)[C@@H]1O2`, the “Specific lysis, % of untreated control” value came to 92% in series [1] and 88% in series [3]. The PFC is given as 4227 in [2], 4853 in series [6] and 7107 in series [8]. Moreover, the Activity entry in series [10] is recorded as “Non-toxic”; in series [12] it was “Non-toxic”; in series [9], 90%. Further, the inhibition at 100 µg/mL in series [11] was determined as 90%. Besides, the “Specific lysis as % of untreated control” value in series [7] was 100%. The MST in the series on Human alphaherpesvirus 1 [15] is 5.4 days.
